EP2 modulator – modulators of human EP2 prostaglandin E2 receptor; EP2-expressing cells, cAMP HTRF FRET, PGE2 co-stimulation; induction, % at 25 µM; 260,000 compounds, 0.83% hits; AID 940;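 active = compounds whose cAMP rise, as percent of the full-agonist control response, exceeds 60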;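 also: rat C6 glioma line stably carrying human EP2 under a CMV promoter; the protocol text gives 20 µM as final concentration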
Target sequence (P43116 whole entry, looked up): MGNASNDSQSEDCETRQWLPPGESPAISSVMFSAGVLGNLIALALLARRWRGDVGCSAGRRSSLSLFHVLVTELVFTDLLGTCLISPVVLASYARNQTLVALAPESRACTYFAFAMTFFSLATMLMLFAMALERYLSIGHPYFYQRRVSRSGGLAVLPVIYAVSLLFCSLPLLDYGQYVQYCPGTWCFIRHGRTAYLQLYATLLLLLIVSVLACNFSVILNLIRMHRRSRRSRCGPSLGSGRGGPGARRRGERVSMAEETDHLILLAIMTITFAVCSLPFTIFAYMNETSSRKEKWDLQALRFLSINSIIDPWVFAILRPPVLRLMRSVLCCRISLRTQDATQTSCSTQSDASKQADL
NPY-Y2 antag – antagonists of human neuropeptide Y receptor Y2; NPY-Y2 expressing cells, antagonist mode; 140,000 compounds, 0.99% hits; P49146; inhibition, % at 2.7 µM
PGE2 EP2 inh – inhibitors of human EP2 prostaglandin E2 receptor; C6 glioma cells expressing human EP2, cAMP TR-FRET; cells stimulated with saturating PGE2; inhibition, % at 25 µM; 260,000 compounds, 0.52% hits; AID 1422;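 active = percent inhibition above 40 after rounding to a whole number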;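 also: rat C6 glioma host cells with rolipram phosphodiesterase inhibitor present; the protocol text gives 20 µM as final concentration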
NPY-Y2 PAM-ag – potentiates or activates human NPY-Y2 receptor; P49146; cells expressing NPY-Y2, potentiator/agonist read-out; activation, % at 3.6 µM; 220,000 compounds, 0.45% hits; AID 1359; in the data active = activation above about 27%;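 also: cells stimulated with NPY near EC25 plus isoproterenol at EC100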
NPY-Y1 PAM-ag – potentiators or agonists of human neuropeptide Y receptor Y1; P25929; NPY-Y1 expressing cells, potentiator/agonist activation; activation, % at 3.6 µM; 220,000 compounds, 0.37% hits; in the data active = activation above about 33%, passing the limit was not always enough;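 also: cells stimulated with NPY at EC10 then isoproterenol at EC100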
NPY Y1 blocker – blocks the human neuropeptide Y Y1 receptor. inhibition, % at 3.6 µM. AID 1040. 200,000 compounds, 1% hits. HEK293-CNG Y1 cells, membrane potential fluorescence; NPY at EC95, then isoproterenol;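 active = inhibition above the campaign mean inhibition of all tested compounds plus 3 SD, cut at about 20% in these data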
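Test system – HEK293 Y1/CNG channel cell line · Also added – NPY agonist 25 nM, then isoproterenol 1 µM plus Ro 20-1724 25 µM · Compound dosing – one concentration, 3.6 µM, in 0.4% DMSO · Schedule – compound incubation 1 h at room temperature, readout 45 min post-stimulation · Technique – fluorescence, membrane potential probe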
NPY-Y1 ant conf – confirmation of human neuropeptide Y receptor Y1 antagonists; shares compounds with NPY Y1 blocker; 1,200 compounds, 21% hits; inhibition, % at 3.6 µM; HEK293-CNG NPY-Y1, membrane potential fluorescence, cAMP; NPY challenge against isoproterenol-raised cAMP; AID 1254; in the data active = inhibition above about 20%
NPY2 antag ctr – human NPY-Y2 antagonism in NPY-Y1 counter-screen. AID 1255. inhibition, % at 3.6 µM. 1,200 compounds, 28% hits. shares compounds with NPY Y1 blocker. HEK293 NPY-Y2 CNG membrane potential fluorescence; cells given NPY, then isoproterenol
NPY-Y1 pot conf – confirmation of human NPY-Y1 receptor potentiators or agonists. shares compounds with NPY-Y1 PAM-ag. cell-based NPY-Y1 potentiator/agonist assay. activation, % at 3.6 µM. 280 compounds, 20% hits. AID 1546; in the data active = activation above about 45%;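 also: cells challenged with NPY at its EC10 plus isoproterenol stimulus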
NPY-Y2 counter – NPY-Y2 potentiation or agonism as NPY-Y1 counter-screen; HEK293-CNG cells, membrane-potential fluorescence (FLIPR), 1536-well; activation, % at 3.6 µM; 280 compounds, 20% hits; AID 1649; shares compounds with NPY-Y1 PAM-ag; in the data active = activation above about 33%
NPY-Y1 agonist – counter-screen for NPY-Y1 potentiators: agonists of human NPY-Y1; HEK293 Y1-CNGC, membrane potential fluorescence, agonist mode; activation, % at 3.6 µM; 280 compounds, 50% hits; shares compounds with NPY-Y1 PAM-ag;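 active = percent activation above the mean of DMSO-only control wells plus 3 SD of those wells, cut at about 18% in these data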;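 also: cells challenged with isoproterenol plus Ro 20-1724 with no NPY in test wells; Y1 agonism lowers isoproterenol-driven cAMP and reduces probe fluorescence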
NPY-Y2 ag – counter-screen for NPY-Y1 potentiators or agonists: agonists of NPY-Y2; shares compounds with NPY-Y1 PAM-ag; HEK293 Y2-CNGC, membrane potential fluorescence, agonist mode; activation, % at 3.6 µM; 280 compounds, 67% hits;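 active = activation above the solvent-only control wells' mean plus 3 SD, cut at about 11% in these data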;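 also: agonism lowers cAMP so well fluorescence drops in active wells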
CNGC counter – CNG channel inhibition, counter-screen for NPY-Y1 potentiators; 280 compounds, 42% hits; AID 1704; HEK293-CNG parental, isoproterenol cAMP, membrane potential fluorescence; inhibition, % at 3.6 µM; shares compounds with NPY-Y1 PAM-ag;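 active = inhibition above the mean of stimulated solvent-only control wells plus 3 SD, cut at about 22% in these data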
NPY-Y2 confirm – human NPY-Y2 potentiation or agonism, confirmation; shares compounds with NPY-Y2 PAM-ag; cell-based NPY-Y2 potentiator/agonist assay; activation, % at 3.6 µM; 450 compounds, 20% hits; in the data active = activation above about 33%
NPY-Y1 potentiator – NPY-Y1 potentiation or agonism as NPY-Y2 counter-screen; 450 compounds, 20% hits; activation, % at 3.6 µM; shares compounds with NPY-Y2 PAM-ag; Y1 HEK293-CNG cells, membrane potential fluorescence; in the data active = activation above about 45%;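 also: cells stimulated with submaximal NPY then isoproterenol with phosphodiesterase inhibitor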
NPY-Y1 agonist 2 – activates human NPY-Y1, counter-screen for NPY-Y2 potentiators | AID 1702 | HEK293 Y1-CNGC, membrane potential fluorescence, agonism | 450 compounds, 37% hits | activation, % at 3.6 µM | shares compounds with NPY-Y2 PAM-ag;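 active = activation above the mean of DMSO-only control wells plus 3 SD, cut at about 18% in these data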;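 also: cells stimulated with 1 µM isoproterenol plus the PDE inhibitor Ro 20-1724; Y1 agonists lower the membrane potential dye signal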
CNGC inhibitor – blocks CNG channel activity, counter-screen for NPY-Y2 potentiators | shares compounds with NPY-Y2 PAM-ag | 450 compounds, 32% hits | HEK293-CNG parental, isoproterenol cAMP, membrane potential fluorescence | inhibition, % at 3.6 µM | AID 1703;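 active = inhibition above the control-well mean plus 3 SD of those wells, cut at about 22% in these data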
Y2 agonist ctr – NPY-Y2 agonism, counter-screen for Y2 potentiators; HEK293 Y2/CNGC cells, membrane potential fluorescence, agonist mode; 450 compounds, 56% hits; AID 1710; activation, % at 3.6 µM; shares compounds with NPY-Y2 PAM-ag;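 active = activation above the mean of solvent-only control wells plus 3 SD, cut at about 10% in these data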;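 also: cells stimulated by isoproterenol with no NPY added so direct agonism is tested; agonism lowers probe fluorescence through less cAMP and CNG channel opening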
Hits are given with their value; . = inactive; / = no result given. In the library only some 2.8% were active in any assay of this set; here they are far more common. Rule as the data show it, unless noted: active = inhibition above about 17%; inactive = the rest.

SMILES	EP2 modulator	NPY-Y2 antag	PGE2 EP2 inh	NPY-Y2 PAM-ag	NPY-Y1 PAM-ag	NPY Y1 blocker	NPY-Y2 confirm	NPY-Y1 potentiator	NPY-Y1 agonist 2	CNGC inhibitor	Y2 agonist ctr	others
O=P(Nc1ccccc1)(Nc1ccccc1)Oc1ccc(Cl)cc1	.	.	/	.	41	.	/	/	/	/	/	NPY-Y1 pot conf=.;NPY-Y2 counter=.;NPY-Y1 agonist=23;NPY-Y2 ag=22;CNGC counter=44
C/C1=C\[C@@H](C)C/C=C/[C@H]2[C@@H]3O[C@]3(C)[C@@H](C)[C@H]3[C@H](Cc4c[nH]c5ccccc45)NC(=O)[C@]32C(=O)/C=C/C(=O)[C@@H]1O	.	/	.	39	.	40	.	.	.	.	17	NPY-Y1 ant conf=35;NPY2 antag ctr=.
C[C@@H]1O[C@@H](O[C@H]2CC[C@]3(C=O)C4CC[C@]5(C)[C@@H](C6=CC(=O)OC6)CC[C@]5(O)C4CC[C@]3(O)C2)[C@H](O)[C@H](O)[C@H]1O (stereo partly drawn)	.	/	.	/	/	/	/	/	/	/	/
COc1ccccc1CN(CCN(C)C)C(=O)Cc1ccc2c(c1)OCCO2	.	/	.	/	/	/	/	/	/	/	/
CCn1nc(CC(=O)N(CCN(C)C)Cc2ccccc2F)c2ccccc2c1=O	.	/	.	/	/	/	/	/	/	/	/
CCCc1ncc(CN2C3CCC2CC(O)(c2ccc(OC)cc2)C3)cn1 (stereo not drawn)	.	/	.	/	/	/	/	/	/	/	/
CC(C)(C)c1cc([N+](=O)[O-])cc(C(C)(C)C)c1O	.	/	.	45	.	.	.	.	.	.	.
Cc1cc(C)n(-c2ccc(NN=C(C#N)C#N)cc2)n1	.	/	.	42	.	/	.	.	.	.	.
CC(CCc1ccccc1)NCCC#N (stereo not drawn)	.	/	.	.	56	/	/	/	/	/	/	NPY-Y1 pot conf=.;NPY-Y2 counter=.;NPY-Y1 agonist=.;NPY-Y2 ag=.;CNGC counter=.
O=[N+]([O-])c1cc(S(=O)(=O)c2ccc(O)c([N+](=O)[O-])c2)ccc1O	.	.	.	.	.	.	/	/	/	/	/

Screening results from PubChem BioAssay.
